The source made the active and inactive calls. No cut-off for these calls is given here.
Key:
[1] = target: T1, Poly [ADP-ribose] polymerase 1 (Homo sapiens, UniProt P09874); assay: Inhibition of human PARP1 by scintillation proximity assay
[2] = target: T1, Poly [ADP-ribose] polymerase 1; assay: Inhibition of PARP1 in human HeLa cells assessed as inhibition of hydrogen peroxide-induced poly(ADP-ribosyl)ation; assay type: cell-based
[3] = Intrinsic clearance in rat liver microsomes; assay type: ADME, Microsome
[4] = target: T2, Poly [ADP-ribose] polymerase 2 (Homo sapiens, UniProt Q9UGN5); assay: Inhibition of PARP2
[5] = target: T3, Protein mono-ADP-ribosyltransferase PARP3 (Homo sapiens, UniProt Q9Y6F1); assay: Inhibition of PARP3
T3 sequence (Q9Y6F1 whole entry): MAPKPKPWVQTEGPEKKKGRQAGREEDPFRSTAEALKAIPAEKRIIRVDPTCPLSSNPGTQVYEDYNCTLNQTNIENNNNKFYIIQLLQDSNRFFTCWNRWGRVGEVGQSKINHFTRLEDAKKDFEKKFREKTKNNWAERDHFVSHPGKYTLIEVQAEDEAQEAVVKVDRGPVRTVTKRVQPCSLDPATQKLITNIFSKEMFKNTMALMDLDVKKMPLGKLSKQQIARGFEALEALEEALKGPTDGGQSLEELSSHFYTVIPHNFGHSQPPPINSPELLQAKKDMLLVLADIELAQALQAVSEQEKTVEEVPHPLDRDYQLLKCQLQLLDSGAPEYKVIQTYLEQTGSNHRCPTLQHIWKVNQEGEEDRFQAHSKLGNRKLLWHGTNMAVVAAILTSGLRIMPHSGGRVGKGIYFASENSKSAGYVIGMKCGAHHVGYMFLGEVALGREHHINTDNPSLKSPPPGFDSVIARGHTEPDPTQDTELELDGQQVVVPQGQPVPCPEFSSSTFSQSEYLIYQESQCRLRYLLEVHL

[6] = target: Protein mono-ADP-ribosyltransferase PARP4 (Homo sapiens, UniProt Q9UKK3); assay: Inhibition of VPARP
[7] = target: T4, Poly [ADP-ribose] polymerase tankyrase-1 (Homo sapiens, UniProt O95271); assay: Inhibition of Tankyrase 1
T4 sequence (O95271 whole entry): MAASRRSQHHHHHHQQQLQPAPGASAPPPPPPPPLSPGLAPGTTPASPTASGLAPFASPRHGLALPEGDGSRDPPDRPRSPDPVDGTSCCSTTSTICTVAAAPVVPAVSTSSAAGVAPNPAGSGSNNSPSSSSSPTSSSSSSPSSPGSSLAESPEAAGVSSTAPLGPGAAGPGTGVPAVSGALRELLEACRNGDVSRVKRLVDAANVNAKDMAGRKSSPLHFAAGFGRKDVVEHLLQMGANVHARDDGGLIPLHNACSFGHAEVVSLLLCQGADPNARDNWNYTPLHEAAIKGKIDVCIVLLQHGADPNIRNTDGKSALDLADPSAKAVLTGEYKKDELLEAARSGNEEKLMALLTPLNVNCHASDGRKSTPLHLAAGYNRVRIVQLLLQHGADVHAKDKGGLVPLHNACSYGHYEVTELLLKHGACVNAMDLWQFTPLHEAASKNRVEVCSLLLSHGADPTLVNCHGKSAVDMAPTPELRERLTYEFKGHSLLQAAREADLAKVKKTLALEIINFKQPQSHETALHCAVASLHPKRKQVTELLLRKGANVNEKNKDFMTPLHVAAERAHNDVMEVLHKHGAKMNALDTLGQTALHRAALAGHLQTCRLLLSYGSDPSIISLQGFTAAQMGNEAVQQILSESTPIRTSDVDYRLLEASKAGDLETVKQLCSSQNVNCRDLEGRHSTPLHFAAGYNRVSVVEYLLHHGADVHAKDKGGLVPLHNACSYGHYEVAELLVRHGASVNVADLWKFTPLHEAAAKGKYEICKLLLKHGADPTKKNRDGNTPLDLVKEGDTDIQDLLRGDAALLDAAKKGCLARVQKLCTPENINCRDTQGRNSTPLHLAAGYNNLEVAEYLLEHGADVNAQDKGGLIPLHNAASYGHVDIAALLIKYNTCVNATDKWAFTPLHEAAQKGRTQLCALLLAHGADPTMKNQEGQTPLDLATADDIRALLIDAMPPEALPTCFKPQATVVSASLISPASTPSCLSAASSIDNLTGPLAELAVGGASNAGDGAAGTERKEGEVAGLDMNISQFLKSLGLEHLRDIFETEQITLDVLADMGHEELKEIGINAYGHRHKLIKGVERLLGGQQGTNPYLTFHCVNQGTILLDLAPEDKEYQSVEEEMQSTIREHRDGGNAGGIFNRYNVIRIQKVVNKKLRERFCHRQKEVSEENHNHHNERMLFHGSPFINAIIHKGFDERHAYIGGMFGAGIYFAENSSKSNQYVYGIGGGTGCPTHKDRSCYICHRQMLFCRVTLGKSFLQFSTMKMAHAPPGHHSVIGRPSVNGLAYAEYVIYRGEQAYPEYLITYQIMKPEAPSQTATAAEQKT

[8] = Half life in rat at 3 mg/kg, iv and po; assay type: ADME, organism-based; design: dose 3 mg/kg, route oral; conditions: in vivo
How it was run: (§1)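 Rats received the compound both intravenously and orally, each at 3 mg/kg. Reported PK parameters are half-life (h), volume of distribution (L/kg), clearance (ml/min/kg), oral bioavailability (%F) and oral AUC (μM h).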

Rattus norvegicus = assay: Volume of distribution in rat at 3 mg/kg, iv and po; assay type: ADME, organism-based; design: dose 3 mg/kg, route oral; conditions: in vivo; how it was run: as §1
[9] = Inhibition of Cytochrome P450 at 10 uM; assay type: ADME
[10] = target: Voltage-gated inwardly rectifying potassium channel KCNH2 (Homo sapiens, UniProt Q12809); assay: Binding affinity to potassium channel IKr at 10 uM
[11] = target: T2, Poly [ADP-ribose] polymerase 2; assay: Inhibition of PARP2 at 1 uM
[12] = target: T1, Poly [ADP-ribose] polymerase 1; assay: Inhibition of human PARP1 at 1 uM by scintillation proximity assay
[13] = Inhibition of Tankyrase at 1 uM

T1 sequence (P09874 whole entry): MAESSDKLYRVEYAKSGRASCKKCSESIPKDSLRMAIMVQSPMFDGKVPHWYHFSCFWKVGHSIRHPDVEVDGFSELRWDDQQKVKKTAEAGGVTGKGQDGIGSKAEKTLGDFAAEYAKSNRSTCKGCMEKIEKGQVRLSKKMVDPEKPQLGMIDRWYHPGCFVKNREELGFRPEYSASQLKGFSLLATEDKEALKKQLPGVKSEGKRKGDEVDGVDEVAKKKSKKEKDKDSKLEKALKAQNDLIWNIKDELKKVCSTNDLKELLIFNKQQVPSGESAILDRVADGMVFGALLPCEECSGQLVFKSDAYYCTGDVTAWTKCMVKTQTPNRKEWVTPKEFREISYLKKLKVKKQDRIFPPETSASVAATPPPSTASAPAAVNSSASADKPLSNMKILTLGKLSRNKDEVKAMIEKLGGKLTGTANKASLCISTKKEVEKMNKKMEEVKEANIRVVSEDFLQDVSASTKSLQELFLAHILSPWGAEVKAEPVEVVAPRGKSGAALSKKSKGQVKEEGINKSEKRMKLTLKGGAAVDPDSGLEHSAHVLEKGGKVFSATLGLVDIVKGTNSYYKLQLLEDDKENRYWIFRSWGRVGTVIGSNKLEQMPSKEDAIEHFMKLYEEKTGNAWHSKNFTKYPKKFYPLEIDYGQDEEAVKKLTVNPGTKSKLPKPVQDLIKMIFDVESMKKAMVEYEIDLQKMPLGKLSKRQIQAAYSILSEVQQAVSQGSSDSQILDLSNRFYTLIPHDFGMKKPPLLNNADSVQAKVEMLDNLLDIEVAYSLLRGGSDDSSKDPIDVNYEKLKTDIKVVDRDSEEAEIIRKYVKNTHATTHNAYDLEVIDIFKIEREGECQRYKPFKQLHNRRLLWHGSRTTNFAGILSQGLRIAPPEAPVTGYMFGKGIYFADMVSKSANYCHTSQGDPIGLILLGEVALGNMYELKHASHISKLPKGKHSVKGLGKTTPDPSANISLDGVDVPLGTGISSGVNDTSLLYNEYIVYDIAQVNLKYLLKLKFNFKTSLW
T2 sequence (Q9UGN5 whole entry): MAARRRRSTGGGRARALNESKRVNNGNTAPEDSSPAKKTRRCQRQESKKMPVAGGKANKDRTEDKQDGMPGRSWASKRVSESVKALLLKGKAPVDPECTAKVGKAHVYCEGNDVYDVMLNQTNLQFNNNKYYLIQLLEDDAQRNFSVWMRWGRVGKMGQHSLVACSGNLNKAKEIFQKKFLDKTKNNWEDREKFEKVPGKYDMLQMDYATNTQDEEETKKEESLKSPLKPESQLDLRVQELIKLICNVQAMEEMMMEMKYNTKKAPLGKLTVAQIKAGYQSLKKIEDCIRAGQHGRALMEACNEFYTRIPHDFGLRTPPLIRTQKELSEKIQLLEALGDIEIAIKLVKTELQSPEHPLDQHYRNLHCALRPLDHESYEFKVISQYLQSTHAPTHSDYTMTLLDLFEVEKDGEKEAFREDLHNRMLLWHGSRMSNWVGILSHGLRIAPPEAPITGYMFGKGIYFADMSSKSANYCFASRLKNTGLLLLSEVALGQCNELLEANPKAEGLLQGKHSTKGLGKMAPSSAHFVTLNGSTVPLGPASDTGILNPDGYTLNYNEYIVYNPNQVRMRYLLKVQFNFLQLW
Protein mono-ADP-ribosyltransferase PARP4, sequence (Q9UKK3 whole entry): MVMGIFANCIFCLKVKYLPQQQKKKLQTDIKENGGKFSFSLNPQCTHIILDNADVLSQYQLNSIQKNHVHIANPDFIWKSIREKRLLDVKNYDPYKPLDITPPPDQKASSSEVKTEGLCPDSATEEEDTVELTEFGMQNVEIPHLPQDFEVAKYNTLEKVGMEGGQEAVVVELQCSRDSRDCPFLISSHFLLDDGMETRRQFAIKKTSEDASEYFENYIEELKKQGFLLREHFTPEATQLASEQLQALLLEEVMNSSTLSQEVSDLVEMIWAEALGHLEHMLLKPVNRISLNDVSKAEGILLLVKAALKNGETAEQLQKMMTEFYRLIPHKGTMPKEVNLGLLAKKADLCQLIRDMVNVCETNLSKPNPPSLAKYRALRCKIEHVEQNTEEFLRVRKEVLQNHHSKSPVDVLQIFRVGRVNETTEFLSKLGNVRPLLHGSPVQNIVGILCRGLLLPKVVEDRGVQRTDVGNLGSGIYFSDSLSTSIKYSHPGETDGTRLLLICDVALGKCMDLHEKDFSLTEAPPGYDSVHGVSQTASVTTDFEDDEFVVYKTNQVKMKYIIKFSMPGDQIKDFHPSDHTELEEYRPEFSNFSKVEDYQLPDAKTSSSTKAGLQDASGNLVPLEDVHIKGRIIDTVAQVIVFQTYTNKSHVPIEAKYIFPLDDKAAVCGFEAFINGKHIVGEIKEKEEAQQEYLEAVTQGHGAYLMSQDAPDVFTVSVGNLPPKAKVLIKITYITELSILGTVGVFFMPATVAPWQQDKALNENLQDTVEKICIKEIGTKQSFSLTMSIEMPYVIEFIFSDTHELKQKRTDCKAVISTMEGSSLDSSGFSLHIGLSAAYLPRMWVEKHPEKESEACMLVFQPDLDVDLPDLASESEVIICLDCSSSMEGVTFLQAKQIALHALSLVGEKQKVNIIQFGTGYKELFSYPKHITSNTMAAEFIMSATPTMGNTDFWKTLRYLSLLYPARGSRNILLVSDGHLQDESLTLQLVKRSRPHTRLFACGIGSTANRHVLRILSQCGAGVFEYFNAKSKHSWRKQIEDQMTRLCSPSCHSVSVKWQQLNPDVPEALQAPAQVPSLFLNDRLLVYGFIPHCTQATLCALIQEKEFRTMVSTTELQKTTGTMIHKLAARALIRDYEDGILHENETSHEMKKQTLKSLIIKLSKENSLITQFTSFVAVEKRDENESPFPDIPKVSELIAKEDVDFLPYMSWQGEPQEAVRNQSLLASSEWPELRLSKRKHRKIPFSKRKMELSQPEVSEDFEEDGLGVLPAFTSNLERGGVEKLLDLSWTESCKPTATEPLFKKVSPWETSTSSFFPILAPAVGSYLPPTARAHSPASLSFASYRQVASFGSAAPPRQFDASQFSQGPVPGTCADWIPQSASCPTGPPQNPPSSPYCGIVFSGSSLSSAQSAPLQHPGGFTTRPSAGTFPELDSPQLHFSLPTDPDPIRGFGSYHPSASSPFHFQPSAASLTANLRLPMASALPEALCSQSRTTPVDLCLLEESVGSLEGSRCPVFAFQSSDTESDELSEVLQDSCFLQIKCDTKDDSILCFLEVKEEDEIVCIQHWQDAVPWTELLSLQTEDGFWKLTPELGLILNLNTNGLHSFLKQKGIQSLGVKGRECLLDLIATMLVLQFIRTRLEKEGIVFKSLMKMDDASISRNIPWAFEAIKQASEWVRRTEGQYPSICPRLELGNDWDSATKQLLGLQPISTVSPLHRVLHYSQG
Voltage-gated inwardly rectifying potassium channel KCNH2, sequence (Q12809 whole entry): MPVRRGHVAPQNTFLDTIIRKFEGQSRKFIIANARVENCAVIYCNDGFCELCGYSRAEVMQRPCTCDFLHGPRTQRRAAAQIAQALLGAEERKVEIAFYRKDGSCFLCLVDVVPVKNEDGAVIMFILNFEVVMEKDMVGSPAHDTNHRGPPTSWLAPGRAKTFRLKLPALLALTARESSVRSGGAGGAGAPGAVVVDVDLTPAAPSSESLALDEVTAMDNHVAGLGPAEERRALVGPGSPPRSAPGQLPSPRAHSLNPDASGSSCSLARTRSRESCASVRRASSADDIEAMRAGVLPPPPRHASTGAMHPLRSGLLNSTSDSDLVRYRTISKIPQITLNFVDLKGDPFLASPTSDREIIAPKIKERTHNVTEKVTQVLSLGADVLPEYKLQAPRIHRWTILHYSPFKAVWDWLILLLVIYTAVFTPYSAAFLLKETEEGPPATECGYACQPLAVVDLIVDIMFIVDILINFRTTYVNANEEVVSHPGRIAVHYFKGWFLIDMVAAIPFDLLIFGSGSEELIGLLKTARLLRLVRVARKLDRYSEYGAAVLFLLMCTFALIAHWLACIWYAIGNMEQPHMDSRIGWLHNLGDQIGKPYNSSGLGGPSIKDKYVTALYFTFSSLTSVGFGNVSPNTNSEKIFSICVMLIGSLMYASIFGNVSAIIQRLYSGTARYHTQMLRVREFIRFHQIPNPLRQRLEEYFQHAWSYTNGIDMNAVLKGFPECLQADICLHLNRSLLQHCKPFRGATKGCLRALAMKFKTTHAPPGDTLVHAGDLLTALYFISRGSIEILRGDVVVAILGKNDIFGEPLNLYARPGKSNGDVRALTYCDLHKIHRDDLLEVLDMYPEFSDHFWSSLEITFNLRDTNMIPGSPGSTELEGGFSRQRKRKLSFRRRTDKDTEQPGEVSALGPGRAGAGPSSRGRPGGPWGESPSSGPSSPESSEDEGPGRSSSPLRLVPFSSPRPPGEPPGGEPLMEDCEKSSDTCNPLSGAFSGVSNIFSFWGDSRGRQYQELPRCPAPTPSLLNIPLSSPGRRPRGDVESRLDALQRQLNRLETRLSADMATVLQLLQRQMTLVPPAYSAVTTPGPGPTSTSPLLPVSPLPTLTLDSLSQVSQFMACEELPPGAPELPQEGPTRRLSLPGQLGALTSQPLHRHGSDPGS

| SMILES | IC50 [1] | EC50 [2] | other results |
| --- | --- | --- | --- |
| O=C1NCC2c3c(cccc31)CCN2C(=O)c1cccc(Cl)c1 (stereo not given) | 37 nM | – | – |
| O=C1NCC2c3c(cccc31)CCN2C(=O)c1ccccc1 (stereo not given) | 4 nM | 840 nM | – |
| O=C1NCC2c3c(cccc31)CCN2C(=O)Cc1ccc(Cl)cc1 (stereo not given) | 5 nM | 650 nM | – |
| O=C1NCC2c3c(cccc31)CCN2C(=O)CCc1cnccn1 (stereo not given) | 6 nM | 330 nM | microsomal CLint [3]: 24 µL/min/mg; IC50 [4]: 1 nM; IC50 [5]: 70 nM; IC50 [6]: 660 nM; IC50 [7]: 2000 nM; half-life [8]: 1.2 h; Vd (Rattus norvegicus): 2 L/kg; Activity [9]: Not Active; Activity [10]: Not Active |
| Cn1cc(CCC(=O)N2CCc3cccc4c3C2CNC4=O)cn1 (stereo not given) | 14 nM | 420 nM | – |
| CC(=O)N1CCC[C@H]1C(=O)N1CCc2cccc3c2C1CNC3=O (stereo not given in full) | 14 nM | 2800 nM | – |
| O=C1NCC2c3c(cccc31)CCN2C(=O)CCc1ccccc1 (stereo not given) | 4 nM | 350 nM | – |
| O=C1NCC2c3c(cccc31)CCN2C(=O)c1ccc(C(=O)N2CCCNCC2)cc1 (stereo not given) | 130 nM | – | – |
| O=C1NCC2c3c(cccc31)CCN2C(=O)C1CCNC1 (stereo not given) | 1 nM | 3200 nM | – |
| O=C1NCC2c3c(cccc31)CCN2C(=O)c1cccc(C(=O)N2CCCNCC2)c1 (stereo not given) | 50 nM | – | – |
| O=C1NCC2c3c(cccc31)CCN2C(=O)Cc1ccc(Br)cc1 (stereo not given) | 7 nM | 200 nM | – |
| COc1cccc(CC(=O)N2CCc3cccc4c3C2CNC4=O)c1 (stereo not given) | 5 nM | 1200 nM | – |
| COc1ccc(CC(=O)N2CCc3cccc4c3C2CNC4=O)cc1 (stereo not given) | 6 nM | 160 nM | – |
| O=C1CC2NCCc3cccc(c32)N1 (stereo not given) | – | – | inhibition [11]: inactive; inhibition [12]: inactive |
| O=C1NCC2c3c(cccc31)CCN2C(=O)Cc1ccncc1 (stereo not given) | 10 nM | 4600 nM | – |
| O=C1NCC2c3c(cccc31)CCN2C(=O)CN1CCN(c2ccccc2)CC1 (stereo not given) | 11 nM | 440 nM | – |
| O=C1NCC2c3c(cccc31)CCN2S(=O)(=O)Cc1ccccc1 (stereo not given) | 83 nM | 2700 nM | – |
| COc1ccccc1CC(=O)N1CCc2cccc3c2C1CNC3=O (stereo not given) | 27 nM | 1700 nM | – |
| O=C1NCC2c3c(cccc31)CCN2C(=O)CN1CCC(c2ccccc2)CC1 (stereo not given) | 0.5 nM | 410 nM | – |
| O=C1NCC2c3c(cccc31)CCN2C(=O)Cc1cccc(Cl)c1 (stereo not given) | 5 nM | 1100 nM | – |
| O=C1NCC2c3c(cccc31)CCN2C(=O)c1ccc(Cl)cc1 (stereo not given) | 7 nM | 260 nM | – |
| O=C1NCC2c3c(cccc31)CCN2C(=O)Cc1ccccn1 (stereo not given) | 13 nM | 230 nM | – |
| O=C1NCC2c3c(cccc31)CCN2C(=O)CCn1cnc2ccccc21 (stereo not given) | 1 nM | 1600 nM | – |

| SMILES | IC50 [1] | EC50 [2] | other results |
| --- | --- | --- | --- |
| O=C1NCC2c3c(cccc31)CCN2C(=O)OCc1ccccc1 (stereo not given) | 14 nM | 130 nM | – |
| O=C1NCC2c3c(cccc31)CCN2C(=O)NCc1ccccc1 (stereo not given) | 12 nM | 690 nM | – |
| CN(C)C(=O)CCC(=O)N1CCc2cccc3c2C1CNC3=O (stereo not given) | 9 nM | 2800 nM | – |
| O=C1NCC2c3c(cccc31)CCN2C(=O)C1CNC1 (stereo not given) | 1 nM | 660 nM | – |
| O=C1NCC2c3c(cccc31)CCN2C(=O)C1CCCC1 (stereo not given) | 11 nM | 550 nM | – |
| O=C1NCC2c3c(cccc31)CCN2C(=O)c1ccccc1Cl (stereo not given) | 35 nM | – | – |
| O=C1NCC2c3c(cccc31)CCN2C(=O)Cc1ccccc1 (stereo not given) | 8 nM | 230 nM | – |
| N#Cc1ccc(CC(=O)N2CCc3cccc4c3C2CNC4=O)cc1 (stereo not given) | 9 nM | 200 nM | – |
| O=C1NCC2c3c(cccc31)CCN2C(=O)CN1CCCCC1 (stereo not given) | 6 nM | 280 nM | microsomal CLint [3]: 18 µL/min/mg |
| Cc1c(CC(=O)N2CCc3cccc4c3C2CNC4=O)sc2ccccc12 (stereo not given) | 13 nM | 1300 nM | – |
| Cc1csc(CC(=O)N2CCc3cccc4c3C2CNC4=O)n1 (stereo not given) | 6 nM | 2900 nM | – |
| O=C1NCC2c3c(cccc31)CCN2C(=O)Cc1ccc(OCc2ccccc2)cc1 (stereo not given) | 16 nM | 580 nM | – |
| CN1CCN(CC(=O)N2CCc3cccc4c3C2CNC4=O)CC1 (stereo not given) | 97 nM | 3500 nM | – |
| CCN(CC)Cc1ccc(C(=O)N2CCc3cccc4c3C2CNC4=O)cc1 (stereo not given) | 13 nM | 310 nM | – |
| O=C1NCC2c3c(cccc31)CCN2C(=O)Cc1ccccc1Cl (stereo not given) | 16 nM | 900 nM | – |
| Nc1cccc2c1CCNC2=O | 0.5 nM | – | – |
| O=C(O)CCCC(=O)N1CCc2cccc3c2C1CNC3=O (stereo not given) | 15 nM | 5000 nM | – |
| O=C1NCC2NCCc3cccc1c32 (stereo not given) | 140 nM | – | inhibition [13]: 11% |
| O=C1NCC2c3c(cccc31)CCN2C(=O)Oc1ccccc1 (stereo not given) | 9 nM | 1400 nM | – |
| O=C1NCC2c3c(cccc31)CCN2Cc1ccccc1 (stereo not given) | 190 nM | 5200 nM | – |
| O=C1NCC2c3c(cccc31)CCN2C(=O)[C@@H]1CCCN1 (stereo not given in full) | 4 nM | 180 nM | – |
| O=C1NCC2c3c(cccc31)CCN2C(=O)Nc1ccccc1 (stereo not given) | 11 nM | 1100 nM | – |

Source: ChEMBL document CHEMBL1153250, “Discovery and SAR of novel, potent and selective hexahydrobenzonaphthyridinone inhibitors of poly(ADP-ribose)polymerase-1 (PARP-1)” (Bioorg Med Chem Lett, 2010)
